XBP1 UPR activ: activators of adaptive XBP1 UPR arm, primary screen, cell-based, CHO-XBP1 luciferase reporter, luminescence, uHTS | IRE1-XBP1 UPR activation; percent of tunicamycin response, DMSO as zero | activation, % at 20 µM | 330,000 tested, 0.33% active;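 active = versus positive control, 20 µM dose yields 30% or more activation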
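assay system = CHO-XBP1 luciferase reporter cells | amount = 1000 cells/well | buffer or medium = F12 plus 10% FBS | compound dosing = single point, 20 µM final compound, 1% DMSO | incubation = 16-18 h cell attachment at 37 °C, then 6 h compound exposure | detection = Steady-Glo luminescence read | controls = tunicamycin 10 µg/mL and vehicle-only wells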
V-ATPase pHluor: regulators of yeast V-ATPase proton pumping, primary screen, pHLuorin cytosolic pH fluorescence | S. cerevisiae | AID 504577, 2011 | response, % at 10 µM | 350,000 tested, 0.37% active; in the data active = response mostly above about 7.3%, no sharp cut-off; inactive = mostly below about 5.4%; also: actives read high
CHOP inhibitor: inhibitors of CHOP promoter induction, primary screen, cell-based, unfolded protein response, luciferase reporter | CHO-K1 CHOP-promoter luciferase, tunicamycin-induced, 15-18 h | 220,000 tested, 3.8% active | inhibition, % at 10 µM | AID 2732, 2010;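 active = compounds that reduced the stress-induced luciferase reporter signal by more than about 70% of percent inhibition, limit read from the data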
TbMetRS inhib: T. brucei MetRS inhibitors, primary screen, biochemical, luminescence; methionyl-tRNA synthetase (Trypanosoma brucei brucei); AID 624268, 2012; inhibition, % at 11.9 µM; 360,000 tested, 0.4% active; purified T. brucei MetRS, ATP depletion, Kinase-Glo luminescence;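 active = inhibition above a per-plate cutoff of the control wells' mean inhibition plus 3 SD, cut at about 5.5% in these data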
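Test system – parasite MetRS enzyme · Reagent – substrates ATP, L-methionine and bulk Escherichia coli tRNA · Doses – 11.9 µM compound single dose, 0.9% DMSO · Times – 15 min enzyme-compound preincubation, 2 h reaction, 10 min detection, 25 °C · Signal – Kinase-Glo luminescence, ATP depletion format · Controls – DMSO-only wells as low control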
UPR CHOP act: activators of apoptotic CHOP UPR arm, primary screen, cell-based, CHO-CHOP luciferase reporter, luminescence, uHTS; UPR activation; percent of tunicamycin response over DMSO baseline; activation, % at 10 µM; 330,000 tested, 0.34% active; AID 449763, 2010;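 active = at 10 µM dose, activation of 40% or more, normalized to positive control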
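Test system: CHO CHOP reporter cells. Input: 500 CHO-CHOP cells per well. Medium: F12 with 10% FBS. Technique: luciferase luminescence. Measure: percent activation relative to tunicamycin control. Dosing: 10 µM compound, 0.5% DMSO. Timing: 16-18 h cell attachment, then 6 h compound exposure, 37 °C.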
Hits are given with their value; . = inactive; / = not tested or not shown. Many of the other results were omitted from the sample, so hits are more common in it than they were.

SMILES	XBP1 UPR activ	V-ATPase pHluor	CHOP inhibitor	TbMetRS inhib	UPR CHOP act
CC1C/C(=N/NC(=O)c2ccc(CSc3nc4ccccc4[nH]3)cc2)CC(C)(C)C1 (stereo not drawn)	.	.	75.3	.	.
Cc1oc(-c2ccc3c(c2)OCCO3)cc1C(=O)NC(Cc1ccccc1)C(=O)O (stereo not drawn)	.	.	.	.	.
O=C1c2ccccc2C(=O)N1SC1CCCCC1	.	.	72	.	.
Cc1ccc2c(c1)c(C)c(C)n2CC(O)Cn1nc(C)c(Br)c1C (stereo not drawn)	.	.	86	.	.
COc1ccc(C(C#N)CC(=O)c2ccc(OC)c(OCc3ccccc3)c2)cc1OC (stereo not drawn)	/	.	/	.	/
COc1ccc(/C=C(\C#N)C(=O)OCC(=O)Nc2c(C)cccc2C)cc1	.	.	75	.	.
Cc1ccc(C(=O)Nc2ccc(S(=O)(=O)NCc3ccco3)cc2)cc1	.	.	.	.	.
CCn1c(SCC(=O)Nc2nc3ccc(OC)cc3s2)nc2c1c(=O)n(C)c(=O)n2C	.	.	84	.	.
Cc1ccccc1Nc1nc(N)[nH]c(=O)c1N=O	/	/	/	.	/
Cn1c(NCc2ccccc2)nc2c1c(=O)n(Cc1ccc(Br)cc1)c(=O)n2C	.	.	72	.	.
Cc1cccc(-c2nsc(SCC(=O)Nc3nccs3)n2)c1	.	.	87.4	.	.
Cc1ccc(N=Nc2ccc(O)c3ncccc23)cc1C	.	.	92	.	.
Cc1nc(CSc2ccc(Cl)cc2)cc(NCc2ccccc2)n1	.	.	91	.	.
CCCN(C(=O)Cc1ccc(S(=O)(=O)N2CCOCC2)s1)c1c(N)n(Cc2ccccc2)c(=O)[nH]c1=O	.	.	/	.	.
COc1ccc(NC(=S)N2CCN(S(=O)(=O)c3ccc(OC)cc3)CC2)cc1	.	.	/	.	.
COc1cc(N=c2ssnc2Cl)cc(OC)c1OC	.	.	94	.	.
Fc1ccc(CNc2nc(-c3ccccc3)nc3ccccc23)cc1	.	.	73	.	.
O=c1cc(/N=C/c2coc3c(ccc4ccccc43)c2=O)[nH]c(=S)[nH]1	.	.	79	.	.
C/C(=N\Nc1nnc(-c2ccccc2)c(-c2ccccc2)n1)c1cccc([N+](=O)[O-])c1	.	.	78	.	.
CCOC(=O)c1c(CC(C)C)csc1/N=C/C1C(=O)CC(C)(C)CC1=O	.	.	72	.	.
Cc1nn(-c2ccc(F)cc2)c(Cl)c1/C=N/NC(=O)c1cccs1	.	.	93	.	.
COc1ccccc1-c1nc(-c2ccccn2)no1	.	.	.	.	.
CCCn1cnnc1CNC(=O)[C@H]1O[C@@H](n2cnc3c(N)ncnc32)[C@H](O)[C@@H]1O	/	/	/	.	/
Cc1cc(/C=C2\Cc3ccccc3C2=O)c(C)n1-c1ccccc1	.	.	89.1	.	.
CC(Sc1nc(-c2ccccc2)c(-c2ccccc2)[nH]1)C(=O)NCC1CCCO1 (stereo not drawn)	/	.	/	.	/
SMILES	XBP1 UPR activ	V-ATPase pHluor	CHOP inhibitor	TbMetRS inhib	UPR CHOP act
Cn1cccc1Cc1nnc(SCC(=O)Nc2cccc(Cl)c2)n1-c1ccc(F)cc1	.	.	75	.	.
O=C(Cn1sc2ccccc2c1=O)NC12CC3CC(CC(C3)C1)C2	.	.	90	.	.
CCC(=O)Nc1cc2nn(-c3ccc(C)cc3)nc2cc1C	.	.	91.4	.	.
Cc1ccc(N=C2NC(=O)/C(=C\c3ccsc3)S2)c(C)c1	.	.	71.8	.	.
O=C1OC(c2ccccc2)=N/C1=C\C=C\c1ccccc1[N+](=O)[O-]	.	.	71	.	.
CCOc1ccc(S(=O)(=O)N(C)c2ccc(OCC(=O)Nc3nc4ccccc4s3)cc2)cc1	.	.	80.8	.	.
CCCN(CCC)c1nc2ccccc2n2c(C)nnc12	.	.	83.1	.	.
CC1CCN(c2nnc(N3CCC(C)CC3)c3ccccc23)CC1	.	.	.	.	.
O=C(OC1CC2CC1[C@H]1CCCCN1C2=O)N1CCC(c2ccccc2)CC1 (stereo partly drawn)	/	/	/	.	/
O=C(c1ccc(Br)o1)N1CCN(C23CC4CC(CC(C4)C2)C3)CC1	.	.	/	.	.
O=C(NCc1ccncc1)c1ccc2nc([C@@H]3O[C@H](CO)[C@H](O)[C@H](O)[C@H]3O)[nH]c2c1	/	/	/	.	/
CCOC(=O)[C@]12CCCC=C1N(Cc1cccc3ccccc13)C(=O)[C@H](CC(=O)N1CCN(C(=O)c3ccco3)CC1)C2	/	/	/	.	/
CC(C)C[C@H]1CNC(=O)C(=O)N1CC1CCN(CC2CCC(C)CC2)CC1 (stereo partly drawn)	/	/	/	.	/
Cc1ccc(C(=O)NNC(=S)NC(=O)c2ccc(Cl)cc2)cc1	.	.	94	.	.
CC(C)NC(=O)C1(C#N)C=C1c1ccccc1 (stereo not drawn)	/	/	/	.	/
Oc1c(Br)cc(Br)cc1/C=N/c1nc2c(s1)CCCC2	.	.	86	.	.
CC(C)(C)SCCNC(=O)/C=C/c1cccc([N+](=O)[O-])c1	.	.	.	.	.
COC(=O)c1c(NC(=O)CN2CCN(Cc3ccc4c(c3)OCO4)CC2)sc(C)c1C	.	.	79.5	.	.
CCSc1ncc(/C=N/Nc2ccc([N+](=O)[O-])cc2)n1C	.	.	77.8	.	.
Cc1cccc(N2CN(Cc3cccnc3)CNC2=S)c1	.	15.8	.	.	.
COc1ccc(CN(C)CC(=O)Nc2cccc(S(=O)(=O)N(C)c3ccccc3)c2)c(OC)c1	.	.	/	.	.
CCOC(=O)COc1ccc2nsnc2c1	.	.	.	.	.
O=C(CSc1nnc2ccc(-c3ccc(F)cc3)nn12)NCC1CCCO1 (stereo not drawn)	.	.	/	.	.
Cc1cc(C(=O)Nc2sccc2C(N)=O)c(C)o1	.	.	/	.	.
CCCCC1CCC(C(=O)N(CCC(C)C)c2c(N)n(CCCC)c(=O)[nH]c2=O)CC1 (stereo not drawn)	/	.	/	.	/
SMILES	XBP1 UPR activ	V-ATPase pHluor	CHOP inhibitor	TbMetRS inhib	UPR CHOP act
CN(C)C(=S)NC(=S)Nc1ccc2ccccc2c1	/	.	/	.	/
O=C(CCN1C(=O)/C(=C/c2ccccc2)SC1=S)N1CCCCCC1	.	.	/	.	.
CCCCCCn1c(=O)[nH]c2nc3cc(N)c(C)cc3nc2c1=O	/	.	101.2	.	/
CN(C)c1ccc(NS(=O)(=O)c2cc(Cl)ccc2Cl)cc1	.	.	.	.	.
CC(NC(=O)Nc1nnc(C(F)(F)F)s1)(C(F)(F)F)C(F)(F)F	.	.	89	.	.
CSCCC(NC(=O)c1ccco1)C(=O)NCCc1ccc(Cl)cc1 (stereo not drawn)	.	.	/	.	.
O=C(Nc1ccccc1)Nc1nnc(Cc2ccc([N+](=O)[O-])cc2)s1	.	.	90	.	.
CN1CCO/C1=C(\C(Cl)=C(Cl)Cl)[N+](=O)[O-]	.	.	.	.	.
Cc1cc(C)c2c(N)c(S(=O)c3ccc(C(C)(C)C)cc3)sc2n1 (stereo not drawn)	.	.	.	.	.

High-throughput results: PubChem, several laboratories
